Rows were chosen to be rich in hits. Some 2.1% of all compounds tested hit in one or more screens of this group.
PGE2 EP2 inh: blocks the human prostaglandin E2 receptor EP2; inhibition, % at 25 µM; P43116; 260,000 tested, 0.52% active; C6 glioma cells expressing human EP2, cAMP TR-FRET; cells stimulated with saturating PGE2;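 active = percent inhibition above 40 after rounding to a whole number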;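 note: rat C6 glioma host cells with rolipram phosphodiesterase inhibitor present; the protocol text gives 20 µM as final concentration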
EP2 mod: EP2 receptor (human) modulation; P43116; EP2-expressing cells, cAMP HTRF FRET, PGE2 co-stimulation; induction, % at 25 µM; 260,000 tested, 0.83% active; AID 940;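 active = compounds whose cAMP rise, as percent of the full-agonist control response, exceeds 60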;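 note: rat C6 glioma line stably carrying human EP2 under a CMV promoter; the protocol text gives 20 µM as final concentration; 100% = response of wells given 1 µM PGE2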
Thrombin inh: blocks human thrombin protease activity | P00734 | alpha-thrombin, Boc-VPR-AMC fluorogenic substrate cleavage | inhibition, % at 5 µM | 220,000 tested, 0.26% active;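 active = inhibition at or above 40%; inactive = inhibition below 40%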;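 note: 0% = enzyme with no compound and 100% = wells without enzyme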
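System – human alpha-thrombin · Medium – pH 7.5 Tris (50 mM) with NaCl 150 mM, Tween 20 0.05% · Compound – single-point dosing at 5 µM, 0.2% DMSO · Incubation – enzyme reaction carried out at room temperature · Technique – fluorescence of released AMC, ex 355 nm, em 460 nm · Read-out basis – % inhibition of thrombin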
FXIIa inh: inhibitors of human coagulation factor XIIa; purified FXIIa, Boc-QGR-AMC fluorogenic substrate, 2 h; 220,000 tested, 0.3% active; inhibition, % at 5 µM; in the data active = inhibition above about 40%;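 note: 0% = enzyme with no compound and 100% = blank without enzyme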
Target sequence (P00748 20-372 limits assumed): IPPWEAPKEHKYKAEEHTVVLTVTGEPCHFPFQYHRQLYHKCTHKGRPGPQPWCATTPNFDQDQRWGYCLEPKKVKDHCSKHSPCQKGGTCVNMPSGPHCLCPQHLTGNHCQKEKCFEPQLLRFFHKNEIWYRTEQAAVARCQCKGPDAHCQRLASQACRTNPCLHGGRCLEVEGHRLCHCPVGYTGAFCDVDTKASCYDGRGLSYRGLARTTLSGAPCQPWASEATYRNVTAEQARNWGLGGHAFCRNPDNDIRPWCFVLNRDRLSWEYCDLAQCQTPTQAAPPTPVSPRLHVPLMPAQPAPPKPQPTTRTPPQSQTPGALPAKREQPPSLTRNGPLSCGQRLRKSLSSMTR
Target sequence (P00748 373-615 limits assumed): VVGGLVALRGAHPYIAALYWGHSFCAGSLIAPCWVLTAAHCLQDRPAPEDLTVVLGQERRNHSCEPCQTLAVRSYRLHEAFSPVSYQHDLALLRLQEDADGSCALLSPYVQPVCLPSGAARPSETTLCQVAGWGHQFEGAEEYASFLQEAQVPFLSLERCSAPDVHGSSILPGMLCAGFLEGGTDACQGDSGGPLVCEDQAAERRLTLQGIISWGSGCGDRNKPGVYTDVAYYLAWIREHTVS
FXIa inh 1536: blocks human coagulation factor XIa protease activity. 220,000 tested, 0.14% active. P03951. inhibition, % at 5 µM. purified FXIa, Boc-Glu-Ala-Arg-AMC fluorogenic substrate;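 active = inhibition of at least 40%; inactive = inhibition below 40%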;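 note: fluorescence of freed AMC excited at 355 nm; 0% = enzyme without compound and 100% = no enzyme blank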
KLK5 inh: blocks human kallikrein 5 protease activity; AID 873; 210,000 tested, 0.59% active; Q9Y337; recombinant hK5, fluorogenic AMC substrate cleavage; inhibition, % at 5 µM;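 active = inhibition of 40% or more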;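 note: 0% = enzyme controls without compound and 100% = no-enzyme blanks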
* = called active by the depositor.

Results for COc1ccc(NS(=O)(=O)c2ccc(NS(=O)(=O)c3ccc(C)cc3)cc2)nn1 ?
PGE2 EP2 inh: 13; EP2 mod: 26; Thrombin inh: 4; FXIIa inh: 2; FXIa inh 1536: 0; KLK5 inh: 65*

What do the screens show for `COC(=O)CSc1nnc(-c2ccc(OC)cc2)n1C`?
PGE2 EP2 inh: 4; EP2 mod: -30

How did Cc1c(/C(O)=C2/C(=O)C(=O)N(CCN3CCOCC3)C2c2cccs2)cnn1-c1ccccc1 (stereo unspecified) do in these assays?
PGE2 EP2 inh: 15; EP2 mod: 15; Thrombin inh: 22; FXIIa inh: 105*; FXIa inh 1536: 10; KLK5 inh: 32

How did Nc1nc(-c2ccco2)nn1C(=O)CCc1ccccc1 do in these assays?
PGE2 EP2 inh: 15; EP2 mod: 5; Thrombin inh: 93*; FXIIa inh: 19; FXIa inh 1536: 0; KLK5 inh: -11

What do the screens show for `C/C(=N\Nc1nc(N2CCOCC2)nc(N2CCOCC2)n1)c1cccs1`?
PGE2 EP2 inh: 6; EP2 mod: 7; Thrombin inh: -8; FXIIa inh: 11; FXIa inh 1536: -1; KLK5 inh: -3

What do the screens show for `Nc1nc(-c2ccc(Cl)cc2)cc(C(F)(F)F)n1`?
PGE2 EP2 inh: 11; EP2 mod: -16; Thrombin inh: 10; FXIIa inh: 16; FXIa inh 1536: 9; KLK5 inh: 42*

How did Cc1ccc2[nH]c(=O)c(N3CCOCC3)c(-c3ccccc3)c2c1 do in these assays?
PGE2 EP2 inh: 7; EP2 mod: 47; Thrombin inh: 16; FXIIa inh: 2; FXIa inh 1536: 12; KLK5 inh: 47*

Results for COc1ccccc1C1CN(c2ccccc2)N=C1c1cccs1 (stereo unspecified) ?
PGE2 EP2 inh: 15; EP2 mod: 68*; Thrombin inh: -13; FXIIa inh: -21; FXIa inh 1536: -16; KLK5 inh: -91

What do the screens show for `COC(=O)c1sccc1NC(=O)CSc1nnnn1-c1ccccc1C`?
PGE2 EP2 inh: 12; EP2 mod: -6; Thrombin inh: 2; FXIIa inh: 14; FXIa inh 1536: 6; KLK5 inh: -9

Results for CCOC(=O)C1=C(N)N2C(=O)C(C)SC2=C(C(=O)OCC)C1c1ccccc1 (stereo unspecified) ?
PGE2 EP2 inh: 9; EP2 mod: 62*; Thrombin inh: -10; FXIIa inh: 0; FXIa inh 1536: -3; KLK5 inh: 1

How did CN(C)C(=O)c1cn(N(C)c2ncc(C(F)(F)F)cc2Cl)c(=O)c2ccccc12 do in these assays?
PGE2 EP2 inh: 13; EP2 mod: 6; Thrombin inh: 2; FXIIa inh: 19; FXIa inh 1536: 5; KLK5 inh: 1

How did Cc1ccc(N(CC(O)CN2C(=O)NC(C)(C)C2=O)S(=O)(=O)c2ccc(C)cc2)cc1 (stereo unspecified) do in these assays?
PGE2 EP2 inh: 8; EP2 mod: 12; Thrombin inh: 12; FXIIa inh: 49*; FXIa inh 1536: 34; KLK5 inh: 31

Results for CC(=O)NC(c1ccc(F)cc1)c1cccnc1 (stereo unspecified) ?
PGE2 EP2 inh: 7; EP2 mod: 15; Thrombin inh: 10; FXIIa inh: 12; FXIa inh 1536: 6; KLK5 inh: 49*

What do the screens show for `CCCc1nnc(SCC(=O)N2CCCC2)n1CC1CCCO1` (stereo unspecified)?
PGE2 EP2 inh: 7; EP2 mod: 21; Thrombin inh: 0; FXIIa inh: 4; FXIa inh 1536: -3; KLK5 inh: -9

What do the screens show for `Cc1cccc2cc(CN(CCCN3CCOCC3)C(=O)Nc3ccccc3)c(=O)[nH]c12`?
PGE2 EP2 inh: 23; EP2 mod: 25

What do the screens show for `CCCc1nc(NC(C)=O)c(C#N)c(-c2ccco2)c1CC`?
PGE2 EP2 inh: 9; EP2 mod: 13; Thrombin inh: 40*; FXIIa inh: 23; FXIa inh 1536: 18; KLK5 inh: 20

Results for CCC(=O)N(Cc1cc2cc(OC)ccc2[nH]c1=O)C(C)C ?
PGE2 EP2 inh: 9; EP2 mod: -25

How did CO[C@H]1/C=C/O[C@@]2(C)Oc3c(C)c(O)c4c(O)c(c5c(nc6cc(C)ccn65)c4c3C2=O)NC(=O)/C(C)=C\C=C\[C@H](C)[C@H](O)[C@@H](C)C(O)[C@@H](C)[C@H](OC(C)=O)[C@@H]1C (stereo partly specified) do in these assays?
PGE2 EP2 inh: 4; EP2 mod: 2

How did COc1ccc(CCNC(=O)COc2ccc3c(C)cc(=O)oc3c2)cc1OC do in these assays?
PGE2 EP2 inh: 11; EP2 mod: -54

What do the screens show for `CC1CCN(C(=O)CSc2nc(COc3ccccc3)nc3ccccc23)CC1`?
PGE2 EP2 inh: 9; EP2 mod: 81*

Results for N#Cc1sc2nc(-c3cccs3)cc(-c3ccccc3)c2c1N ?
EP2 mod: 33; Thrombin inh: -5; FXIIa inh: -5; FXIa inh 1536: -2; KLK5 inh: -12

What do the screens show for `O=c1c2c3c(sc2n(CCN2CCCCC2)c(=O)n1Cc1ccco1)CCCCC3`?
PGE2 EP2 inh: 8; EP2 mod: 51; Thrombin inh: 12; FXIIa inh: 26; FXIa inh 1536: 10; KLK5 inh: 44*

Results for CSc1nc(Cc2ccccc2)nc2ccccc12 ?
PGE2 EP2 inh: 12; EP2 mod: 62*; Thrombin inh: 3; FXIIa inh: 7; FXIa inh 1536: 4; KLK5 inh: 10

What do the screens show for `Cc1nn(CC(=O)c2ccc(Cl)s2)c(C)c1[N+](=O)[O-]`?
PGE2 EP2 inh: 2; EP2 mod: 3; Thrombin inh: 12; FXIIa inh: 28; FXIa inh 1536: 43*; KLK5 inh: 24

What do the screens show for `Nc1nc(N)c2[nH]cnc2n1` (tested in a mixture with another compound)?
PGE2 EP2 inh: 12; EP2 mod: 27

Results for CC1=C(C(=O)OCC2CCCO2)C(c2ccc(C)o2)C2=C(CC(c3ccc(F)cc3)CC2=O)N1 (stereo unspecified) ?
PGE2 EP2 inh: 21; EP2 mod: 14; Thrombin inh: 3; FXIIa inh: 51*; FXIa inh 1536: 36; KLK5 inh: -10

Results for CC(=O)Nc1cccc(NC(=O)CSc2ncc(-c3ccc(Cl)cc3)n2Cc2ccco2)c1 ?
PGE2 EP2 inh: 41*; EP2 mod: -8; Thrombin inh: -1; FXIIa inh: 4; FXIa inh 1536: 2; KLK5 inh: -8

What do the screens show for `Cc1[nH]c2ccc(-c3nnc(SCC(=O)N4CCCCCC4)o3)cc2c1C`?
PGE2 EP2 inh: 9; EP2 mod: -62

What do the screens show for `CCOC(=O)c1c(NC(=O)CSc2nc3ccccc3o2)sc(C)c1C`?
PGE2 EP2 inh: 5; EP2 mod: 38; Thrombin inh: -7; FXIIa inh: 2; FXIa inh 1536: -7; KLK5 inh: -3

Results for CCOc1ccc2[nH]c(=O)c(C(c3nnnn3C3CCCCC3)N3CCN(CC)CC3)cc2c1 (stereo unspecified) ?
PGE2 EP2 inh: 12; EP2 mod: -30; Thrombin inh: -3; FXIIa inh: -18; FXIa inh 1536: -19; KLK5 inh: -1

How did COc1cccc(C(O)CN2CCC3(CC2)CC(O)c2cc(Cl)c(C)cc2O3)c1 (stereo unspecified) do in these assays?
PGE2 EP2 inh: 7; EP2 mod: -87

What do the screens show for `CCOC(=O)c1cnc(SCC(=O)Nc2c(C)cc(C)cc2C)nc1N`?
PGE2 EP2 inh: 9; EP2 mod: 3

Assay outcomes (PubChem)
